Reference: publication PMC4387373 (Infectious Disease Reports, 2015)
Where two headings read alike, the source gives them in different places. Each block holds one compound with its values, some of them ahead of it.

Legend:
[1] = Plasma concentrations of protease inhibitors; assay type: in vivo, human; settings: for concentration at 2 h / concentration at 4 h / concentration at 6 h / concentration at 8 h: human, plasma, oral; for Plasma concentration, t0: t0, 8 a.m., before intake of antiretroviral dose, fosamprenavir 700 mg bid
Method in brief: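 Heparinized venous blood was drawn before the morning antiretroviral dose (T0) and at 2, 4, 6 and 8 h after it. Plasma was separated by centrifugation and stored at −80 °C. PI levels were measured by a validated HPLC method.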

[2] = cited from earlier work
[3] = assay type: in vivo, human; settings: for concentration at 2 h / concentration at 4 h / concentration at 6 h / concentration at 8 h: human, plasma, oral; for Cthrough (through concentration): patient on sildenafil 40 mg tid, bosentan 125 mg bid, ritonavir-boosted PI
[4] = cited from earlier work; remark: listed apart in the source
[5] = Clinical course of the patient: hemodynamics, functional class, tolerability; assay type: in vivo, human
[6] = cited from earlier work; remark: listed apart in the source
[7] = tested on: phosphodiesterase; settings: same phosphodiesterase specificity as sildenafil; cited from earlier work
[8] = coadministered with lopinavir/ritonavir

SMILES: CCCc1nn(C)c2c(=O)[nH]c(-c3cc(S(=O)(=O)N4CCN(C)CC4)ccc3OCC)nc12 [sildenafil]
Increase of AUC ([2]; with ritonavir 500 mg twice daily): 11 fold
Plasma concentration at which maximal reductions in PAP and PVR were obtained [4]: ~100 ng/mL
Mean PAP ([5]; May 2012, worsening exertional dyspnea on sildenafil 20 mg tid): 47 mmHg
Mean PAP ([5]; October 2012, after sildenafil increased to 40 mg tid, bosentan 125 mg bid): 40 mmHg
6-minute walking test ([5]; October 2012, sildenafil 40 mg tid, bosentan 125 mg bid): 479 m
NYHA stage change ([5]; after introduction of sildenafil 20 mg tid): from NYHA stage III to NYHA stage II
Mean PAP ([5]; after sildenafil 20 mg tid was added to bosentan, previously 63 mmHg): 43 mmHg
Eye fundus examination versus baseline ([5]; during follow-up): no significant changes
Influence on systemic blood pressure ([5]; measured regularly during the investigation): no significant influence
Adverse reactions during follow-up ([5]; patient with raised sildenafil levels, headache, flushing, dyspepsia, priapism): did not report any adverse reactions
tmax ([6]; healthy adults, 20 mg tid, oral): approximately 1 hour
Cmax ([6]; healthy adults, sildenafil 20 mg tid): about 145 ng/mL
Plasma concentration versus the therapeutic range ([3]; coadministration of sildenafil and ritonavir-boosted PI): above the therapeutic range
concentration at 2 h [3]: 925 ng/mL
concentration at 4 h [3]: 566 ng/mL
concentration at 6 h [3]: 1730 ng/mL
concentration at 8 h [3]: 900 ng/mL
Cthrough (through concentration) [3]: 276.94 ng/mL

SMILES: CCCc1nn(C)c2c(=O)[nH]c(-c3cc(S(=O)(=O)N4CCNCC4)ccc3OCC)nc12 [N-desmethylsildenafil]
Potency relative to sildenafil [7]: about half the potency
Plasma levels as % of the parent drug ([6]; metabolite relative to sildenafil): 40-50%
Plasma concentrations as % of the parent drug ([3]; during the study, patient on ritonavir-boosted PI): 40-50%
Plasma concentration, t2 ([3]; t2, 10 a.m., 2 hours after intake of sildenafil and bosentan): 58.33 ng/mL
Plasma concentration, t4 ([3]; t4, noon, 4 hours after intake of sildenafil and bosentan): 61.85 ng/mL
Plasma concentration, t6 ([3]; t6, 2 p.m., 6 hours after intake of sildenafil and bosentan): 140.95 ng/mL
Plasma concentration, t8 ([3]; t8, 4 p.m., 8 hours after intake of sildenafil and bosentan): 121.35 ng/mL

Second part, led by results:

concentration at 2 h [1]: < 50 ng/mL
concentration at 4 h [1]: < 50 ng/mL
concentration at 6 h [1]: < 50 ng/mL
concentration at 8 h [1]: < 50 ng/mL
Plasma levels in all of the samples ([1]; ritonavir 100 mg bid, bosentan coadministered): undetectable
Plasma concentration, t0 ([1]; ritonavir 100 mg bid): <50 ng/mL
SMILES: CC(C)c1nc(CN(C)C(=O)N[C@H](C(=O)N[C@@H](Cc2ccccc2)C[C@H](O)[C@H](Cc2ccccc2)NC(=O)OCc2cncs2)C(C)C)cs1 [ritonavir]

concentration at 2 h [3]: 3370 ng/mL
concentration at 4 h [3]: 1750 ng/mL
concentration at 6 h [3]: 1310 ng/mL
concentration at 8 h [3]: 1230 ng/mL
Cthrough (through concentration) [3]: 1546.53 ng/mL
SMILES: COc1ccccc1Oc1c(NS(=O)(=O)c2ccc(C(C)(C)C)cc2)nc(-c2ncccn2)nc1OCCO [bosentan]
Increase of Cmax ([2]; by steady-state sildenafil, healthy volunteers): 42%
Increase in AUC at steady state [2, 8]: 422%
Increase in Cmax at steady state [2, 8]: 512%

concentration at 2 h [1]: 1680 ng/mL
concentration at 4 h [1]: 3960 ng/mL
concentration at 6 h [1]: 2170 ng/mL
concentration at 8 h [1]: 1890 ng/mL
Cthrough ([1]; patient on fosamprenavir 700 mg bid, ritonavir 100 mg bid): 1495 ng/mL
Plasma levels versus therapeutic ranges ([1]; patient, therapeutic ranges from ref 16): within therapeutic ranges
Plasma concentration, t0 ([1]; ritonavir 100 mg bid): 1495 ng/mL
SMILES: CC(C)CN(C[C@@H](O)[C@H](Cc1ccccc1)NC(=O)O[C@H]1CCOC1)S(=O)(=O)c1ccc(N)cc1 [amprenavir]
